According to ChEMBL document CHEMBL3351585, “Design, synthesis and biological evaluation of novel peptides with anti-cancer and drug resistance-reversing activities” (Eur J Med Chem, 2015):
pIC50: −log10 of the molar value. Active and inactive are the calls of the source. The rule behind the calls is not given here.

How the values were obtained:
[1] = Increase in adriamycin uptake in human K562/ADR cells at 10 uM after 2.5 hrs by fluorescence microscopy; format: ADME, cell-based
Procedure, shortened: (§1)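 2 × 10^5 MCF-7/ADM or K562/ADM cells were co-incubated 2.5 h with ADM plus peptide, or with verapamil as comparator. Cells were washed with cold PBS and ADM fluorescence was imaged by fluorescence microscopy.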

[2] = Increase in adriamycin uptake in human MCF7/ADR cells at 10 uM after 2.5 hrs by fluorescence spectrophotometry; format: ADME, cell-based; conditions: nci/adr-res
Procedure, shortened: (§2)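 2 × 10^5 MCF-7/ADM or K562/ADM cells were co-incubated 2.5 h with ADM plus peptide, or with verapamil as comparator. After washing in cold PBS, cells were lysed in 0.75 M HCl/0.2% Triton X-100 in isopropanol. Lysate ADM fluorescence was measured by spectrofluorometry at ex 460/em 610 nm.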

[3] = Increase in adriamycin uptake in human K562/ADR cells at 10 uM after 2.5 hrs by fluorescence spectrophotometry; format: ADME, cell-based; procedure, shortened: as §2
[4] = Increase in adriamycin uptake in human MCF7/ADR cells at 10 uM after 2.5 hrs by fluorescence microscopy; format: ADME, cell-based; conditions: nci/adr-res; procedure, shortened: as §1
[5] = test system: K562/Adr; experiment: Potentiation of adriamycin-induced cytotoxicity against human K562/ADR cells at 10 uM after 48 hrs by MTT assay; format: functional, cell-based
Procedure, shortened: (§3)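 ADM-resistant MCF-7/ADM or K562/ADM cells, grown in RPMI1640 with 10% FBS at 37 °C and 5% CO2, were seeded at 1 × 10^4 per well and held 24 h. Fixed peptide was added, followed by graded ADM concentrations, for 48 h. MTT was then given for 4 h at 37 °C, formazan dissolved in DMSO and absorbance read at 570 nm. Verapamil served as positive control.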

[6] = test system: NCI/ADR-RES; experiment: Potentiation of adriamycin-induced cytotoxicity against human MCF7/ADR cells at 10 uM after 48 hrs by MTT assay; format: functional, cell-based; procedure, shortened: as §3
[7] = test system: K562; experiment: Anticancer activity against human K562 cells after 48 hrs by MTT assay; format: functional, cell-based; conditions: K562, 48 h
Procedure, shortened: (§4)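 Cells grown in RPMI1640 with 10% heat-inactivated FBS and 1% penicillin-streptomycin at 37 °C, 5% CO2. Log-phase cells were seeded at 5 × 10^3/well 24 h before treatment, exposed to a range of peptide concentrations for 48 h, then given MTT for 4 h. Formazan was dissolved in DMSO and A490 read. Survival was computed relative to untreated wells, and IC50 taken from the survival curve.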

[8] = Increase in adriamycin uptake in human K562/ADR cells at 1 uM after 2.5 hrs by fluorescence spectrophotometry; format: ADME, cell-based; procedure, shortened: as §2
[9] = test system: MCF7; experiment: Induction of cell membrane morphology changes in human MCF7 cells at 8 uM incubated for 30 mins by scanning electron microscopy; format: functional, cell-based
Procedure, shortened: (§5)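 MCF-7 cells were grown 24 h on coverslips at 1 × 10^5/well and exposed to peptide for 30 min. Cells were gently PBS-washed, fixed in 2.5% glutaraldehyde, and examined by scanning electron microscopy.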

[10] = Increase in adriamycin uptake in human MCF7/ADR cells at 1 uM after 2.5 hrs by fluorescence spectrophotometry; format: ADME, cell-based; conditions: nci/adr-res; procedure, shortened: as §2
[11] = Retention time of the compound by UPLC method; format: physicochemical
[12] = test system: MCF7; experiment: Antimigratory activity in human MCF7 cells assessed as inhibition of cell migration at 1 uM incubated for 48 hrs by wound healing assay; format: functional, cell-based
Procedure, shortened: (§6)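 MCF-7 cells were seeded at 2 × 10^5/well and grown 24 h to 90% confluence. A cell-free gap was scratched, and cells migrated in serum-free medium with peptide for 48 h. Wound closure was photographed at 0 h and 48 h.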

[13] = Drug uptake in cytosol of human MCF7 cells at 8 uM incubated for 5 mins or 30 mins by fluorescein isothiocyanate labeling based fluorescence microscopy; format: ADME, cell-based
Procedure, shortened: (§7)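 MCF-7 cells were plated at 1 × 10^5/well and grown 24 h, then exposed to FITC-labeled peptides for 5 min or 30 min. Cells were washed three times with cold PBS, and intracellular fluorescence was imaged by fluorescence microscopy.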

[14] = Anticancer activity against human K562/ADR cells after 48 hrs by MTT assay; format: functional, cell-based; procedure, shortened: as §4
[15] = test system: NCI/ADR-RES; experiment: Potentiation of adriamycin-induced cytotoxicity against human MCF7/ADR cells at 1 uM after 48 hrs by MTT assay; format: functional, cell-based; procedure, shortened: as §3
[16] = Anticancer activity against human MCF7/ADR cells after 48 hrs by MTT assay; format: functional, cell-based; conditions: NCI/ADR-RES; procedure, shortened: as §4
[17] = test system: MCF7; experiment: Anticancer activity against human MCF7 cells after 48 hrs by MTT assay; format: functional, cell-based; conditions: MCF7, 48 h; procedure, shortened: as §4
[18] = test system: MCF7; experiment: Induction of cell membrane alteration in human MCF7 cells at 8 uM incubated for 30 mins by acridine orange/ethidium bromide double staining method; format: functional, cell-based
Procedure, shortened: (§8)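 MCF-7 cells were plated at 1 × 10^5/well and grown 24 h, then given peptide for 30 min. Cells were washed twice with PBS and stained 10 min in the dark with cold PBS containing acridine orange and ethidium bromide. Excess dye was washed off, then cells were imaged by fluorescence microscopy. Red EB staining marks membrane-compromised cells.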

[19] = test system: K562/Adr; experiment: Potentiation of adriamycin-induced cytotoxicity against human K562/ADR cells at 1 uM after 48 hrs by MTT assay; format: functional, cell-based; procedure, shortened: as §3
[20] = Toxicity in rabbit erythrocytes assessed as induction of hemolysis at 160 uM incubated for 1 hr by microplate reader assay; format: cell-based, Oryctolagus cuniculus; conditions: erythrocyte
Procedure, shortened: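 Rabbit red blood cells in PBS were mixed 1:1 by volume with peptide solution and incubated 1 h at 37 °C, then spun at 1000 g for 5 min. Hemoglobin in the supernatant was read at 540 nm. PBS defined 0% hemolysis and 0.1% Triton X-100 defined 100%.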

[21] = test system: MCF7; experiment: Induction of cytochrome c release in mitochondria of human MCF7 cells at 8 uM incubated for 2 hrs by ELISA method (reference value: 347.8 +/- 14.5 ng); format: functional
[22] = test system: MCF7; experiment: Antimigratory activity in human MCF7 cells assessed as inhibition of cell migration at 1 uM incubated for 48 hrs by transwell migration assay; format: functional, cell-based
Procedure, shortened: (§9)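 Transwell chambers with a porous membrane separating upper and lower compartments. 4 × 10^4 MCF-7 cells were placed in the upper chamber in peptide-containing medium and incubated 48 h. Cells that reached the lower membrane surface were counted.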

[23] = Increase in adriamycin uptake in human MCF7/ADR cells at 1 uM after 2.5 hrs by fluorescence microscopy; format: ADME, cell-based; conditions: nci/adr-res; procedure, shortened: as §1
[24] = test system: MCF7; experiment: Induction of cytochrome c release in human MCF7 cells at 8 uM incubated for 2 hrs by ELISA method (reference value: 364.2 +/- 20.5 ng); format: functional
[25] = test system: MCF7; experiment: Induction of mitochondrial membrane potential depolarization in human MCF7 cells at 8 uM incubated for 2 hrs by JC1 staining; format: functional, cell-based
Procedure, shortened: (§10)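 MCF-7 cells plated at 1 × 10^5 per well, grown 24 h, then exposed to peptide for 2 h. Mitochondrial membrane potential was assessed with a JC-1 mitochondrial membrane potential kit. Green (monomer) and red (J-aggregate) fluorescence were imaged, with merged orange taken as normal potential.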

[26] = test system: MCF7; experiment: Induction of cytochrome c release in cytoplasm of human MCF7 cells at 8 uM incubated for 2 hrs by ELISA method (reference value: 44.1 +/- 2.7 ng); format: functional
[27] = Cytotoxicity against human GES-1 cells after 48 hrs by MTT assay; format: cell-based; conditions: GES1, 48 h; procedure, shortened: as §4
[28] = Increase in adriamycin uptake in human K562/ADR cells at 1 uM after 2.5 hrs by fluorescence microscopy; format: ADME, cell-based; procedure, shortened: as §1
[29] = test system: MCF7; experiment: Induction of cytochrome c release in extracellular region of human MCF7 cells at 8 uM incubated for 2 hrs by ELISA method (reference value: 15.7 +/- 0.77 ng); format: functional
[30] = Increase in adriamycin uptake in human K562/ADR cells at 0.5 uM after 2.5 hrs by fluorescence microscopy; format: ADME, cell-based; procedure, shortened: as §1
[31] = Increase in adriamycin uptake in human K562/ADR cells at 0.5 uM after 2.5 hrs by fluorescence spectrophotometry; format: ADME, cell-based; procedure, shortened: as §2
[32] = Increase in adriamycin uptake in human MCF7/ADR cells at 0.5 uM after 2.5 hrs by fluorescence spectrophotometry; format: ADME, cell-based; conditions: nci/adr-res; procedure, shortened: as §2
[33] = test system: MCF7; experiment: Antimigratory activity in human MCF7 cells assessed as inhibition of cell migration at 0.5 uM incubated for 48 hrs by wound healing assay; format: functional, cell-based; procedure, shortened: as §6
[34] = test system: MCF7; experiment: Induction of cell membrane morphology changes in human MCF7 cells at 5 uM incubated for 30 mins by scanning electron microscopy; format: functional, cell-based; procedure, shortened: as §5
[35] = test system: MCF7; experiment: Antimigratory activity in human MCF7 cells assessed as inhibition of cell migration at 0.5 uM incubated for 48 hrs by transwell migration assay; format: functional, cell-based; procedure, shortened: as §9
[36] = test system: NCI/ADR-RES; experiment: Potentiation of adriamycin-induced cytotoxicity against human MCF7/ADR cells at 0.5 uM after 48 hrs by MTT assay; format: functional, cell-based; procedure, shortened: as §3
[37] = Drug uptake in cytosol of human MCF7 cells at 5 uM incubated for 5 mins or 30 mins by fluorescein isothiocyanate labeling based fluorescence microscopy; format: ADME, cell-based; procedure, shortened: as §7
[38] = test system: MCF7; experiment: Induction of cytochrome c release in human MCF7 cells at 5 uM incubated for 2 hrs by ELISA method (reference value: 364.2 +/- 20.5 ng); format: functional
[39] = Increase in adriamycin uptake in human MCF7/ADR cells at 0.5 uM after 2.5 hrs by fluorescence microscopy; format: ADME, cell-based; conditions: nci/adr-res; procedure, shortened: as §1
[40] = test system: MCF7; experiment: Induction of mitochondrial membrane potential depolarization in human MCF7 cells at 5 uM incubated for 2 hrs by JC1 staining; format: functional, cell-based; procedure, shortened: as §10
[41] = test system: MCF7; experiment: Induction of cytochrome c release in extracellular region of human MCF7 cells at 5 uM incubated for 2 hrs by ELISA method (reference value: 15.7 +/- 0.77 ng); format: functional
[42] = test system: MCF7; experiment: Induction of cytochrome c release in cytoplasm of human MCF7 cells at 5 uM incubated for 2 hrs by ELISA method (reference value: 44.1 +/- 2.7 ng); format: functional
[43] = test system: MCF7; experiment: Induction of cell membrane alteration in human MCF7 cells at 5 uM incubated for 30 mins by acridine orange/ethidium bromide double staining method; format: functional, cell-based; procedure, shortened: as §8
[44] = test system: MCF7; experiment: Induction of cytochrome c release in mitochondria of human MCF7 cells at 5 uM incubated for 2 hrs by ELISA method (reference value: 347.8 +/- 14.5 ng); format: functional
[45] = test system: K562/Adr; experiment: Potentiation of adriamycin-induced cytotoxicity against human K562/ADR cells at 0.5 uM after 48 hrs by MTT assay; format: functional, cell-based; procedure, shortened: as §3

## COc1ccc(CCN(C)CCCC(C#N)(c2ccc(OC)c(OC)c2)C(C)C)cc1OC (configuration not stated) [VERAPAMIL]
[1]
  Activity: Active
[2]
  Activity: Active
[3]
  Activity: Active
[4]
  Activity: Active
[5]
  Activity: Active
[6]
  Activity: Active

## H-VKRFKKFFRKLKKKV-NH2
[7]
  pIC50: 5.26
[8]
  Activity: Active
[9]
  Activity: Active
[10]
  Activity: Active
[11]
  Retention_time: 3.22 min
[12]
  inhibition: Active
[13]
  Drug uptake: Active
[14]
  pIC50: 5.26
[15]
  Activity: Active
[16]
  pIC50: 5.07
[17]
  pIC50: 5.08
[18]
  Activity: Active
[19]
  Activity: Active
[20]
  Activity: Non-toxic
[21]
  Activity: 303.2 ng
[22]
  inhibition: Active
[23]
  Activity: Active
[24]
  Activity: 359.1 ng
[25]
  Activity: Active
[26]
  Activity: 59.6 ng
[27]
  pIC50: 3.91
[28]
  Activity: Active
[29]
  Activity: 15 ng

## H-VKRFKKFFRKLKKLV-NH2
[30]
  Activity: Active
[31]
  Activity: Active
[32]
  Activity: Active
[7]
  pIC50: 5.96
[33]
  inhibition: Active
[34]
  Activity: Active
[11]
  Retention_time: 3.84 min
[35]
  inhibition: Active
[36]
  Activity: Active
[14]
  pIC50: 5.48
[37]
  Drug uptake: Active
[38]
  Activity: 354.8 ng
[16]
  pIC50: 5.36
[17]
  pIC50: 5.44
[39]
  Activity: Active
[20]
  Activity: Non-toxic
[40]
  Activity: Active
[41]
  Activity: 14.9 ng
[42]
  Activity: 59.9 ng
[43]
  Activity: Active
[44]
  Activity: 303.8 ng
[45]
  Activity: Active
[27]
  pIC50: 4.11
